From ChEMBL document CHEMBL1949635, “Discovery of AMG 853, a CRTH2 and DP Dual Antagonist” (ACS Med Chem Lett, 2011)
The source made the active and inactive calls. The calls are words filed in the database; no cut-off is given here.

Experiments:
[1] = biological target: T1, Prostaglandin D2 receptor 2 (Homo sapiens, UniProt Q9Y5Y4); assay: Displacement of [3H]-PGD2 from human CRTH2 receptor expressed in human HEK293 cells by scintillation counter in presence of 50% human plasma; format: cell-based
T1 sequence (Q9Y5Y4 whole entry): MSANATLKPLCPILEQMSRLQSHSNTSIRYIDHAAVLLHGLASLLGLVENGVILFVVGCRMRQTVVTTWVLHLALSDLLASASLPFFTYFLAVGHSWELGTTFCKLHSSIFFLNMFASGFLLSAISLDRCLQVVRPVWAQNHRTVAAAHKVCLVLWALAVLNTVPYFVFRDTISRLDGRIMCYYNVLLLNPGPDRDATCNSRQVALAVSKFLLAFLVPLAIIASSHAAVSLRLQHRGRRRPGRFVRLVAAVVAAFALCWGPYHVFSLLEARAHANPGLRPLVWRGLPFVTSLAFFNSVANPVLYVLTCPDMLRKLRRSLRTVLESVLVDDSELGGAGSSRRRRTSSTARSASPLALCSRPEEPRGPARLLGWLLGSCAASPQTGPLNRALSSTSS

[2] = biological target: T2, Prostaglandin D2 receptor (Homo sapiens, UniProt Q13258); assay: Displacement of [3H]-PGD2 from human Prostanoid DP receptor expressed in human HEK293 cells by scintillation counter in presence of 50% human plasma; format: cell-based
T2 sequence (Q13258 whole entry): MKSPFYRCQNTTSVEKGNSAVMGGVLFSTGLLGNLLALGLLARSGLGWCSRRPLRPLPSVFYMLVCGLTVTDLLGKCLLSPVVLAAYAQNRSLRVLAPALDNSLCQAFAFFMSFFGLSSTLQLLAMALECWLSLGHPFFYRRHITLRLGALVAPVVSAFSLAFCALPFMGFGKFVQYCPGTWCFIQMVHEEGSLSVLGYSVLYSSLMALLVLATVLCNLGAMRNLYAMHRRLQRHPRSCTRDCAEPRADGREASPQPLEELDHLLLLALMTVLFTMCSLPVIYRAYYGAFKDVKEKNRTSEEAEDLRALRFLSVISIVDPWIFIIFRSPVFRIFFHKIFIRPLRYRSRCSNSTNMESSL
Method in brief: (§1)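 [3H]-PGD2 incubated with HEK-293 cells stably expressing human DP, with increasing compound concentrations; binding buffer held 0.5% BSA or 50% human plasma. Means of three experiments, standard deviation ±30%.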

[3] = biological target: T2, Prostaglandin D2 receptor; assay: Displacement of [3H]-PGD2 from human Prostanoid DP receptor expressed in human HEK293 cells by scintillation counter in presence of 0.5% bovine serum albumin; format: cell-based; method in brief: as §1
[4] = biological target: T1, Prostaglandin D2 receptor 2; assay: Displacement of [3H]-PGD2 from human CRTH2 receptor expressed in human HEK293 cells by scintillation counter in presence of 0.5% bovine serum albumin; format: cell-based
[5] = Plasma concentration in guinea pig at 0.3 mg/kg, sc after 4 hrs; format: ADME, organism-based, Cavia porcellus; set-up: dose 0.3 mg/kg, route subcutaneous
Method in brief: (§2)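 Guinea pig plasma drug levels taken 4 h after sc dosing, in the PGD2 aerosol airway-constriction study; n = 4 animals per group.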

[6] = Clearance in dog at 0.5 mg/kg, iv; format: ADME, organism-based, Canis lupus familiaris; set-up: dose 0.5 mg/kg, route intravenous; conditions: in vivo
[7] = Clearance in cynomolgus monkey at 0.5 mg/kg, iv; format: ADME, organism-based, Macaca fascicularis; set-up: dose 0.5 mg/kg, route intravenous; conditions: in vivo
[8] = Plasma concentration in guinea pig at 10 mg/kg, sc after 4 hrs; format: ADME, organism-based, Cavia porcellus; set-up: dose 10 mg/kg, route subcutaneous; method in brief: as §2
[9] = Mean residence time in cynomolgus monkey; format: ADME, organism-based, Macaca fascicularis; conditions: in vivo
[10] = Oral bioavailability in rat at 2 mg/kg; format: ADME, organism-based; conditions: in vivo
[11] = Volume of distribution at steady state in dog; format: ADME, organism-based, Canis lupus familiaris; conditions: in vivo, read-out: Vdss
[12] = Mean residence time in rat; format: ADME, organism-based; conditions: in vivo
[13] = Volume of distribution at steady state in cynomolgus monkey; format: ADME, organism-based, Macaca fascicularis; conditions: in vivo, read-out: Vdss
[14] = Volume of distribution at steady state in rat; format: ADME, organism-based; conditions: in vivo, read-out: Vdss
[15] = Antagonist activity at guinea pig Prostanoid DP receptor in whole blood by cAMP assay; format: functional; conditions: Cavia porcellus
[16] = Oral bioavailability in dog at 2 mg/kg; format: ADME, organism-based, Canis lupus familiaris; conditions: in vivo
[17] = Plasma concentration in guinea pig at 1 mg/kg, sc after 4 hrs; format: ADME, organism-based, Cavia porcellus; set-up: dose 1 mg/kg, route subcutaneous; method in brief: as §2
[18] = Mean residence time in dog; format: ADME, organism-based, Canis lupus familiaris; conditions: in vivo
[19] = Plasma concentration in guinea pig at 3 mg/kg, sc after 4 hrs; format: ADME, organism-based, Cavia porcellus; set-up: dose 3 mg/kg, route subcutaneous; method in brief: as §2
[20] = Clearance in rat at 0.5 mg/kg, iv; format: ADME, organism-based; set-up: dose 0.5 mg/kg, route intravenous; conditions: in vivo
[21] = Oral bioavailability in cynomolgus monkey at 2 mg/kg; format: ADME, organism-based, Macaca fascicularis; conditions: in vivo
[22] = system: Cavia porcellus; assay: Inhibition of PGD2-induced airway constriction in guinea pig model at 0.1 to 10 mg/kg, sc administered 4 hrs prior to aerosolized PGD2 challenge; format: functional, organism-based
Method in brief: (§3)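 Guinea pigs dosed sc 4 h before exposure to aerosolized PGD2 (0.6 mg/mL). Airway resistance recorded as Penh (enhanced pause) in response to the challenge. n = 4 animals per group.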

[23] = Inhibition of CYP450; format: ADME
[24] = Plasma concentration in guinea pig at 0.1 mg/kg, sc after 4 hrs; format: ADME, organism-based, Cavia porcellus; set-up: dose 0.1 mg/kg, route subcutaneous; method in brief: as §2
[25] = system: Cavia porcellus; assay: Inhibition of PGD2-induced airway constriction in guinea pig model at 0.3 to 10 mg/kg, sc administered 4 hrs prior to aerosolized PGD2 challenge; format: functional, organism-based; method in brief: as §3

O=C(O)Cc1cc(Cl)c(Oc2ccc(C(=O)NC3CCC3)cc2NS(=O)(=O)c2ccc(OC(F)(F)F)cc2Cl)cc1F
IC50 [1]: 8 nM | IC50 [2]: 19 nM | IC50 [3]: 10 nM | IC50 [4]: 5 nM

CC(C)(C)NC(=O)c1ccc(Oc2cc(F)c(CC(=O)O)cc2Cl)c(NS(=O)(=O)c2ccc(C3CC3)cc2Cl)c1 [VIDUPIPRANT]
concentration at 4 h [5]: 40 nM | clearance [6]: 15 mL/min/kg | clearance [7]: 16 mL/min/kg | IC50 [2]: 35 nM | concentration at 4 h [8]: 1400 nM | MRT [9]: 1 h | bioavailability [10]: 87% | Vd [11]: 2.72 L/kg | MRT [12]: 3.9 h | Vd [13]: 0.97 L/kg | Vd [14]: 0.71 L/kg | Kb [15]: 5 nM | bioavailability [16]: 100% | concentration at 4 h [17]: 77 nM | MRT [18]: 3 h | concentration at 4 h [19]: 222 nM | clearance [20]: 3.17 mL/min/kg | bioavailability [21]: 79% | inhibition [22]: Active | inhibition (INH) [23]: Not Active | concentration at 4 h [24]: 32 nM | IC50 [3]: 4 nM

COc1cc(CC(=O)O)ccc1Oc1ccc(C(=O)NC2CC2)cc1NS(=O)(=O)c1ccc(Cl)cc1Cl
IC50 [2]: 1030 nM

CCCCNC(=O)c1ccc(Oc2ccc(CC(=O)O)cc2OC)c(NS(=O)(=O)c2cc(Cl)ccc2Cl)c1
IC50 [2]: 3640 nM | IC50 [3]: 50 nM

CCCCNC(=O)c1ccc(Oc2ccc(CC(=O)O)cc2Cl)c(NS(=O)(=O)c2ccc(Cl)cc2Cl)c1
IC50 [1]: 90 nM | IC50 [2]: 1330 nM | IC50 [3]: 8 nM | IC50 [4]: 6 nM

O=C(O)Cc1ccc(Oc2ccc(C(=O)NC3CCC3)cc2NS(=O)(=O)c2ccc(Cl)cc2)c(Cl)c1
IC50 [1]: 12 nM | IC50 [2]: 85 nM | IC50 [3]: 16 nM | IC50 [4]: 6 nM

CC(C)(C)NC(=O)c1ccc(Oc2cc(F)c(CC(=O)O)cc2Cl)c(NS(=O)(=O)c2ccc(OC(F)(F)F)cc2Cl)c1
IC50 [1]: 19 nM | IC50 [3]: 14 nM | IC50 [4]: 9 nM

O=C(O)Cc1cc(F)c(Oc2ccc(C(=O)NC3CCC3)cc2NS(=O)(=O)c2ccc(C(F)(F)F)cc2Cl)cc1F
IC50 [1]: 41 nM | IC50 [2]: 22 nM | IC50 [3]: 9 nM | IC50 [4]: 13 nM

CCCCNC(=O)c1ccc(Oc2ccc(CC(=O)O)cc2F)c(NS(=O)(=O)c2ccc(Cl)cc2Cl)c1
IC50 [1]: 110 nM | IC50 [2]: 440 nM | IC50 [3]: 30 nM | IC50 [4]: 7 nM

CC(C)(C)NC(=O)c1ccc(Oc2ccc(CC(=O)O)cc2Cl)c(NS(=O)(=O)c2ccc(Cl)cc2)c1
IC50 [1]: 15 nM | IC50 [2]: 450 nM | IC50 [3]: 46 nM | IC50 [4]: 9 nM

CCCCNC(=O)c1ccc(Oc2ccc(CC(=O)O)cc2OC)c(NS(=O)(=O)c2ccc(Cl)c(Cl)c2)c1
IC50 [2]: 120 nM | IC50 [3]: 21 nM

CCCCNC(=O)c1ccc(Oc2ccc(CC(=O)O)cc2OC)c(NS(=O)(=O)c2ccc(C(F)(F)F)cc2Cl)c1
IC50 [2]: 190 nM | IC50 [3]: 21 nM

CCCCNC(=O)c1ccc(Oc2ccc(CC(=O)O)cc2OC)c(NS(=O)(=O)c2cccc(Cl)c2Cl)c1
IC50 [2]: 2340 nM | IC50 [3]: 520 nM

O=C(O)Cc1cc(F)c(Oc2ccc(C(=O)NC3CCC3)cc2NS(=O)(=O)c2ccc(OC(F)(F)F)cc2Cl)cc1F
IC50 [1]: 53 nM | IC50 [2]: 42 nM | IC50 [3]: 20 nM | IC50 [4]: 25 nM

CCCCNC(=O)c1ccc(Oc2ccc(CC(=O)O)cc2C)c(NS(=O)(=O)c2ccc(Cl)cc2Cl)c1
IC50 [1]: 26 nM | IC50 [2]: 230 nM | IC50 [3]: 6 nM | IC50 [4]: 3 nM

CCCCNC(=O)c1ccc(Oc2ccc(CC(=O)O)cc2OC)c(NS(=O)(=O)c2cc(Cl)cc(Cl)c2)c1
IC50 [2]: > 10000 nM | IC50 [3]: 930 nM

CCCCNC(=O)c1ccc(Oc2ccc(CC(=O)O)cc2C#N)c(NS(=O)(=O)c2ccc(Cl)cc2Cl)c1
IC50 [1]: 210 nM | IC50 [3]: 310 nM | IC50 [4]: 18 nM

O=C(O)Cc1ccc(Oc2ccc(C(=O)NC3CC3)cc2NS(=O)(=O)c2ccc(Cl)cc2Cl)c(Cl)c1
IC50 [1]: 25 nM | IC50 [2]: 220 nM | IC50 [3]: 14 nM | IC50 [4]: 7 nM

O=C(O)Cc1ccc(Oc2ccc(C(=O)NC3CCC3)cc2NS(=O)(=O)c2ccc(Cl)cc2Cl)c(Cl)c1
IC50 [1]: 19 nM | IC50 [2]: 210 nM | IC50 [3]: 9 nM | IC50 [4]: 5 nM

CCCCNC(=O)c1ccc(Oc2cc(F)c(CC(=O)O)cc2F)c(NS(=O)(=O)c2ccc(Cl)cc2Cl)c1
IC50 [2]: 600 nM | IC50 [3]: 7 nM

CCCCNC(=O)c1ccc(Oc2ccc(CC(=O)O)cc2OC)c(NS(=O)(=O)c2ccc(Cl)cc2Cl)c1
concentration at 4 h [5]: 117 nM | concentration at 4 h [8]: 939 nM | Kb [15]: 82 nM | concentration at 4 h [17]: 152 nM | concentration at 4 h [19]: 688 nM | inhibition [25]: Active

COc1cc(CC(=O)O)ccc1Oc1ccc(C(=O)NC2CCC2)cc1NS(=O)(=O)c1ccc(C(F)(F)F)cc1Cl
IC50 [1]: 13 nM | IC50 [2]: 45 nM | IC50 [3]: 13 nM | IC50 [4]: 4 nM

CC(C)(C)NC(=O)c1ccc(Oc2ccc(CC(=O)O)cc2Cl)c(NS(=O)(=O)c2ccc(Cl)cc2Cl)c1
IC50 [1]: 12 nM | IC50 [2]: 230 nM | IC50 [3]: 15 nM | IC50 [4]: 5 nM

CCCCNC(=O)c1ccc(Oc2ccc(CC(=O)O)cc2OC)c(NS(=O)(=O)c2c(Cl)cccc2Cl)c1
IC50 [3]: > 10000 nM
